Consider 16 compounds from ChEMBL document CHEMBL1129450, “Synthesis, molecular modeling, and K+ channel-blocking activity of dequalinium analogues having semirigid linkers” (J Med Chem, 1996).

Test [1] is filed under the species Rattus norvegicus. The test can be described thus: Inhibition of after-hyperpolarization (AHP) in cultured rat sympathetic neurons. It counts as functional. The following applies: Sympathetic neuron. The gist of the method:
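Compounds from 2 mM MeOH stocks, each tested at two to four concentrations on at least three cells. AHP inhibition was obtained by digitally subtracting blocker records from controls, with the peak difference given as % of control AHP at the same time point.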

Test [2] is filed under the species Rattus norvegicus. The test can be described thus: Equi-effective molar ratio expressed as the ratio of tested compound concentration to that of dequalinium that cause 50% inhibition of the AHP in rat sympathetic neurons. It counts as functional, Sympathetic neuron.

Structures are written as SMILES.

For `Nc1cc[n+](Cc2ccc(-c3cccc(-c4ccc(C[n+]5ccc(N)c6ccccc65)cc4)n3)cc2)c2ccccc12`, in the test listed under Rattus norvegicus [1], the IC50 worked out at 360 nM. Also, the Ratio in the test listed under Rattus norvegicus [2] is given as 0.59.

Compound `Nc1cc[n+](Cc2ccc(C[n+]3ccc(N)c4ccccc43)cc2)c2ccccc12` had an IC50 in the test filed under Rattus norvegicus [1] of 2800 nM. Moreover, the Ratio in the test listed under Rattus norvegicus [2] worked out at 3.7.

In turn, `Nc1cc[n+](Cc2ccc3ccc4ccc(C[n+]5ccc(N)c6ccccc65)cc4c3c2)c2ccccc12` displayed an IC50 in the test filed under Rattus norvegicus [1] of 200 nM. Moreover, in the test listed under Rattus norvegicus [2], the Ratio stood at 0.33.

`Nc1cc[n+](Cc2ccc3cc(C[n+]4ccc(N)c5ccccc54)ccc3c2)c2ccccc12` came in with a 50% inhibitory concentration (IC50) in the test filed under Rattus norvegicus [1] of 490 nM. The Ratio in the test filed under Rattus norvegicus [2] turned out to be 0.83.

In the case of `Nc1cc[n+](Cc2ccc(-c3ccc(-c4ccc(C[n+]5ccc(N)c6ccccc65)cc4)cc3)cc2)c2ccccc12`, in the test filed under Rattus norvegicus [1], the concentration for half-maximal inhibition (IC50) worked out at 1900 nM. Further, the Ratio in the test filed under Rattus norvegicus [2] stood at 2.3.

In the test listed under Rattus norvegicus [1], `Nc1cc[n+](Cc2ccc(-c3ccc(C[n+]4ccc(N)c5ccccc54)cc3)cc2)c2ccccc12` had an IC50 of 380 nM. For the same compound, in the test listed under Rattus norvegicus [2], the Ratio is 0.4.

For `Nc1cc[n+](Cc2ccc(CCCc3ccc(C[n+]4ccc(N)c5ccccc54)cc3)cc2)c2ccccc12`, in the test listed under Rattus norvegicus [1], the IC50 was 200 nM. In the test listed under Rattus norvegicus [2], the Ratio is recorded as 0.31.

With `Nc1cc[n+](Cc2ccc(C#Cc3ccc(C[n+]4ccc(N)c5ccccc54)cc3)cc2)c2ccccc12`, half-maximal inhibition in the test filed under Rattus norvegicus [1] (IC50) required 1000 nM. Also, in the test filed under Rattus norvegicus [2], the Ratio is given as 1.41.

Compound `Nc1cc[n+](Cc2ccc3c(c2)Cc2cc(C[n+]4ccc(N)c5ccccc54)ccc2-3)c2ccccc12` yielded an IC50 in the test listed under Rattus norvegicus [1] of 310 nM. Also, the Ratio in the test filed under Rattus norvegicus [2] is on record as 0.33.

Compound `Nc1cc[n+](Cc2ccc(CCc3ccc(C[n+]4ccc(N)c5ccccc54)cc3)cc2)c2ccccc12` gave a 50% inhibitory concentration (IC50) in the test filed under Rattus norvegicus [1] of 410 nM. The Ratio in the test listed under Rattus norvegicus [2] worked out at 0.71.

In the case of `Nc1cc[n+](Cc2ccc(CCCCc3ccc(C[n+]4ccc(N)c5ccccc54)cc3)cc2)c2ccccc12`, in the test listed under Rattus norvegicus [1], the midpoint of inhibition, the IC50, lay at 370 nM. Besides, the Ratio in the test listed under Rattus norvegicus [2] was determined as 0.44.

Regarding `Nc1cc[n+](Cc2ccc(/C=C/c3ccc(C[n+]4ccc(N)c5ccccc54)cc3)cc2)c2ccccc12`, inhibition in the test listed under Rattus norvegicus [1] was half-maximal at 940 nM (IC50). Besides, in the test filed under Rattus norvegicus [2], the Ratio worked out at 1.46.

In turn, `Nc1cc[n+](Cc2ccc(Cc3ccc(C[n+]4ccc(N)c5ccccc54)cc3)cc2)c2ccccc12` showed an IC50 in the test filed under Rattus norvegicus [1] of 450 nM. Also, the Ratio in the test filed under Rattus norvegicus [2] is given as 0.39.

`Nc1cc[n+](Cc2cccc(-c3cccc(C[n+]4ccc(N)c5ccccc54)c3)c2)c2ccccc12` displayed a half-maximal inhibitory concentration (IC50) in the test listed under Rattus norvegicus [1] of 290 nM. Besides, in the test listed under Rattus norvegicus [2], the Ratio was 0.55.

Consider `Nc1cc[n+](Cc2ccc(/C=C\c3ccc(C[n+]4ccc(N)c5ccccc54)cc3)cc2)c2ccccc12`, for which the half-maximal inhibitory concentration (IC50) in the test filed under Rattus norvegicus [1] amounted to 190 nM. In addition, the Ratio in the test listed under Rattus norvegicus [2] is given as 0.24.

As for `Cc1cc(N)c2ccccc2[n+]1CCCCCCCCCC[n+]1c(C)cc(N)c2ccccc21.[Cl-].[Cl-]` [DEQUALINIUM CHLORIDE], 650 nM corresponded to half-maximal inhibition in the test filed under Rattus norvegicus [1] (IC50). The Ratio in the test filed under Rattus norvegicus [2] stood at 1.
